Measured values: ChEMBL document CHEMBL2424598, “Identification and optimization of pteridinone Toll-like receptor 7 (TLR7) agonists for the oral treatment of viral hepatitis” (J Med Chem, 2013)

Experiments:
[1] = system: Cynomolgus monkey; test: Agonist activity at […] in cynomolgus monkey assessed as increase of serum IFNalpha level at 0.3 mg/kg, po after 1 to 24 hrs by ELISA; format: functional, Macaca fascicularis
How it was run: (§1)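 Healthy male cynomolgus monkeys, n = 3 per group, dosed either by 30 min iv infusion or orally. Serum was sampled predose and at 1, 2, 4, 8, 12 and 24 h postdose. IFN-α was measured by species-specific ELISA (limit of detection 130 pg/mL) and reported as mean peak serum level ± SD.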

[2] = system: Cynomolgus monkey; test: Agonist activity at […] in cynomolgus monkey assessed as increase of serum IFNalpha level at 0.1 mg/kg, iv after 1 to 24 hrs by ELISA; format: functional, Macaca fascicularis; how it was run: as §1
[3] = Cmax in cynomolgus monkey at 0.1 mg/kg, iv; format: ADME, organism-based, Macaca fascicularis; parameters: dose 0.1 mg/kg, route intravenous; conditions: in vivo
How it was run: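 Male cynomolgus monkeys, n = 3 per group, received a 30 min iv infusion or an oral dose. Compound was measured in serum (limit of quantitation 0.04 ng/mL), and Cmax is reported as the group mean.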

[4] = Half life in human liver microsomes; format: ADME, Microsome
[5] = Half life in monkey liver microsomes; format: ADME, Macaca mulatta, Microsome; conditions: rhesus monkey
[6] = Half life in rat liver microsomes; format: ADME, Microsome
[7] = molecular target: T1, Toll-like receptor 7 (Homo sapiens, UniProt Q9NYK1); test: Agonist activity at human TLR7 expressed in HEK293 cells by reporter based assay; format: cell-based
T1 sequence (Q9NYK1 whole entry): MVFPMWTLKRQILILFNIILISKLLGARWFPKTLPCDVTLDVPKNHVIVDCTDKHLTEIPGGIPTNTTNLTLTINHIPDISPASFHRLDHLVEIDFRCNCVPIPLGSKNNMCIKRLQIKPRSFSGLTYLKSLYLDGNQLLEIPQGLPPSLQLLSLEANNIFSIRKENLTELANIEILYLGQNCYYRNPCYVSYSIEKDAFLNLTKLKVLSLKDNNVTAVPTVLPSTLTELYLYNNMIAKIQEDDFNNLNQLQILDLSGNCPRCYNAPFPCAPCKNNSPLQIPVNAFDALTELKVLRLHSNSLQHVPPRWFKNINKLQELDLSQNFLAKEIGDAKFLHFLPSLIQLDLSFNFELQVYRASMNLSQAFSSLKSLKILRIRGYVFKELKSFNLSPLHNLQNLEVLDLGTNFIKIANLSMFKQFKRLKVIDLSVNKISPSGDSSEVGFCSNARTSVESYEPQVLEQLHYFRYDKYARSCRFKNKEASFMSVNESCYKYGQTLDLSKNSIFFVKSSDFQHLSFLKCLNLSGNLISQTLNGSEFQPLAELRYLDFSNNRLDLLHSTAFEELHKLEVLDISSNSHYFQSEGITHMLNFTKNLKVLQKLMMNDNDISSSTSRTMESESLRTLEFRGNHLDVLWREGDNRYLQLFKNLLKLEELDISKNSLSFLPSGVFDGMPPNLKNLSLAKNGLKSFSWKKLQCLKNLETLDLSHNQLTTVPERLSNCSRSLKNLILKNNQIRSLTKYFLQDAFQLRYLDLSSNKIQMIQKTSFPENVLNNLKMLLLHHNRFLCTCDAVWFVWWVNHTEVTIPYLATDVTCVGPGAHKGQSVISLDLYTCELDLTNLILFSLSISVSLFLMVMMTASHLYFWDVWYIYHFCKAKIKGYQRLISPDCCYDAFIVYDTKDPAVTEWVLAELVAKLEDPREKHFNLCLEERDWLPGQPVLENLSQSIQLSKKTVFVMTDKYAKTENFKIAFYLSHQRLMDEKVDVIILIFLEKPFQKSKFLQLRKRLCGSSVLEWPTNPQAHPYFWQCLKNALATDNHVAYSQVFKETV
How it was run: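 HEK293 reporter cell lines, each expressing a single human TLR, with compound titrated up to 100 μM. EC50 taken for TLR7 and TLR8 activation.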

[8] = molecular target: T2, Toll-like receptor 8 (Homo sapiens) (UniProt Q9NR97); test: Agonist activity at TLR8-mediated TNFalpha production in human PBMC assessed as minimum concentration of compound necessary to generate >3 fold of cytokine levels relative to control
T2 sequence (whole entry): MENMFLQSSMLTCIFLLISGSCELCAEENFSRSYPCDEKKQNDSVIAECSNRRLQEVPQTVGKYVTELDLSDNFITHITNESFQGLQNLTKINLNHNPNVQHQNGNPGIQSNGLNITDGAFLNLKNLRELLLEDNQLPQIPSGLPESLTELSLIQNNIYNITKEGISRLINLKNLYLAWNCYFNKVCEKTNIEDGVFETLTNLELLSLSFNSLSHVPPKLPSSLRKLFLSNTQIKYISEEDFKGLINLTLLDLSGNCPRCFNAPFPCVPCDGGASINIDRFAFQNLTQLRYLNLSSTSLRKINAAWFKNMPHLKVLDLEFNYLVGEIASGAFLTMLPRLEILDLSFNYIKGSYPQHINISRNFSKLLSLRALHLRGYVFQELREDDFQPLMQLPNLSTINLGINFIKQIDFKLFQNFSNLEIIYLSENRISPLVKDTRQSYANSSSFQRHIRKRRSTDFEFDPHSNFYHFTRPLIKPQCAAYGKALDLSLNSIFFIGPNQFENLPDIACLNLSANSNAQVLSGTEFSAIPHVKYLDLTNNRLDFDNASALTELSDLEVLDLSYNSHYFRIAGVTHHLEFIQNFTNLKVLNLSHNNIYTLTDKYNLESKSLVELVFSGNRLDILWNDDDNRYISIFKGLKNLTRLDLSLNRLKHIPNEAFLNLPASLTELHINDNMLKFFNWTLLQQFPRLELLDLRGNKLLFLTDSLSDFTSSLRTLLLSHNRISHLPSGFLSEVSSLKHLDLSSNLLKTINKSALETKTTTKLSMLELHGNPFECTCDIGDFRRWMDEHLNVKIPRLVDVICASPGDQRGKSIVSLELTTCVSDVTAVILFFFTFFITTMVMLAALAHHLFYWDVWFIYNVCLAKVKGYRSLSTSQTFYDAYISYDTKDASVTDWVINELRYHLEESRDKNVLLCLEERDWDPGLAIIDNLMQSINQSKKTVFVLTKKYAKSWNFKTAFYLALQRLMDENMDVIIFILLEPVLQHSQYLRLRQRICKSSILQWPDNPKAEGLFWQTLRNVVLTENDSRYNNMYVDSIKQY
How it was run: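 Cryopreserved human PBMCs from leukapheresis of one healthy donor, chosen as a consistent responder to TLR7 stimulation; 24 h incubation with compound over an eight-point concentration range. TNF-α read from dose-response curves. MEC is the lowest concentration giving cytokine levels at least 3-fold above untreated control cultures.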

[9] = species: Homo sapiens; test: Selectivity ratio of MEC for TLR8-mediated TNFalpha production in human PBMC to MEC for TLR7-mediated IFNalpha production in human PBMC
How it was run: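 Cryopreserved human PBMCs came from leukapheresis of a single healthy donor selected as a consistent responder. Cells were incubated with compound for 24 h over an eight-point concentration range, and cytokine release was measured. MEC is the lowest concentration giving cytokine levels at least 3-fold above untreated cultures, determined per cytokine.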

[10] = system: Cynomolgus monkey; test: Agonist activity at […] in cynomolgus monkey assessed as increase of serum TNFalpha level at 2 mg/kg after 1 to 24 hrs by ELISA

SMILES: CCCCOc1nc(N)c2c(n1)N(Cc1cccc(CN3CCCC3)c1)CC(=O)N2 [VESATOLIMOD]
- Activity [1]: 763 pg/mL
- Activity [2]: 1840 pg/mL
- Cmax [3]: 128 ng/mL
- half-life [4]: 30.5 min
- half-life [5]: 5.9 min
- half-life [6]: 5.4 min
- EC50 [7]: 290 nM
- MEC [8]: 3.65 µM
- Ratio [9]: 100
- Activity [10]: 578 pg/mL
